34 molecules from ChEMBL document CHEMBL1125923, “New dibenzothiadiazepine derivatives with antidepressant activities” (J Med Chem, 1991) can be followed below.

Series [1] concerns Mus musculus. The series is described as follows: Rectal temperature of mice treated with compound in apomorphine (16 mg/kg injected sc 30 min before temp. recording) after its oral administration at 400 mg/kg, 0.5 hr before rectal temperature measurement. Format: functional. The method, boiled down: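 Screening in male Swiss albino mice (20–22 g): 400 mg/kg compound orally; apomorphine 16 mg/kg sc 30 min before recording. Rectal temperature read at 0.5, 2, 4 h after dosing; value reported at time of peak activity (generally 0.5 h). Groups of 8–20 mice; standard errors 1–3% of mean.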

Series [2] can be described thus: Dose of compound required in mg/kg to induce lethality in 50% of mice after 14 days. Format: ADME, organism-based. Particulars: mouse, in vivo. The method, boiled down: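 Male Swiss albino mice, 20–22 g, dosed orally; deaths followed for up to 2 weeks (14 days) after administration. Groups of 8–20 mice.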
Series [3] is filed under the species Mus musculus. Description: Dose of compound required to reduce apomorphine-induced hypothermia by 50% in mice by hypothermia (Apo 16)test. Format: functional. The method, boiled down: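 Male Swiss albino mice, 20–22 g; apomorphine 16 mg/kg sc 30 min before rectal temperature recording. Compound given orally, tested at time of peak activity (0.5–2 h). […] Groups of 8–20 mice.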

For series [4], the system named is Mus musculus. Description: Dose required to reduce reserpine induced hypothermia was measured after sc administration of reserpine at 2.5 mg/kg, 18 hr before the rectal-temperature recording in mice. Format: functional. Details: unit: mg/kg. Particulars: reserpine 2.5 mg/kg sc; route oral. The method, boiled down:
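Male Swiss albino mice, 20–22 g; reserpine 2.5 mg/kg sc 18 h before rectal temperature recording. Compound given orally at time of peak activity, generally 0.5 h before recording. Groups of 8–20 mice.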

The test system of series [5] is Mus musculus. Description: Compound was evaluated after 24 hr for physostigmine induced lethality upon oral administration 60 min before intraperitoneal injection of physostigmine (0.9 mg/kg) in mice at 200 mg/kg. Format: ADME, organism-based. Details: dose 200 mg/kg, route oral. Particulars: in vivo. The method, boiled down:
(§1)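 Male Swiss albino mice, 20–22 g; compound given orally 60 min before physostigmine 0.9 mg/kg ip. Lethality scored 24 h after physostigmine injection and expressed as % of group dying. Groups of 8–20 mice; significance vs vehicle by χ2.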

In series [6] the test system is Mus musculus. The series is described as follows: Compound was evaluated after 24 hr for physostigmine induced lethality upon oral administration 60 min before intraperitoneal injection of physostigmine (0.9 mg/kg) in mice at 400 mg/kg. Format: ADME, organism-based. Details: dose 400 mg/kg, route oral. The following applies: in vivo. In outline:
as §1

For series [7], the system named is Mus musculus. Description: Compound was evaluated after 24 hr for physostigmine induced lethality upon oral administration 60 min before intraperitoneal injection of physostigmine (0.9 mg/kg) in mice at 600 mg/kg. Particulars: in vivo. Format: ADME, organism-based. Set-up: dose 600 mg/kg, route oral. The method, boiled down: as §1
The test system of series [8] is Mus musculus. Description: Compound was evaluated after 24 hr for physostigmine induced lethality upon oral administration 60 min before intraperitoneal injection of physostigmine (0.9 mg/kg) in mice at 25 mg/kg. The following applies: in vivo. Details: dose 25 mg/kg, route oral. Format: ADME, organism-based. In outline:
as §1

In the case of `Cc1cc2c(cc1Cl)N(C(=O)CN1CCN(c3ccccc3)CC1)c1ccccc1N(C)S2(=O)=O`, the Rectal temperature in series [1] was found to be 34.5 °C.
`CCN1c2ccccc2N(C(=O)CN(C)C)c2ccccc2S1(=O)=O`: the Rectal temperature in series [1] stood at 35.1 °C.
`CN1c2ccccc2N(C(=O)CNC(C)(C)C)c2ccccc2S1(=O)=O`: the Rectal temperature in series [1] came to 32.2 °C.
`Cc1cc2c(cc1Cl)N(C(=O)CN1CCN(c3ncccn3)CC1)c1ccccc1N(C)S2(=O)=O`: the Rectal temperature in series [1] stood at 32.7 °C.
`CCN(CC)CC(=O)N1c2ccccc2N(C)S(=O)(=O)c2ccccc21`: the LD50 at 336 h in series [2] is more than 2000 mg/kg. Besides, in series [3], the ED50 is 23 mg/kg. Further, in series [1], the Rectal temperature is 37.4 °C. For the same molecule, the Min effective dose in series [4] is more than 100.
On to `CN(C)CC(=O)N1c2ccccc2N(C)S(=O)(=O)c2cc(Cl)ccc21`, for which the ED50 in series [3] was 54.5 mg/kg. Also, in series [1], the Rectal temperature came to 37.7 °C. Moreover, the Min effective dose in series [4] is reported as more than 100.
`CN1c2ccccc2N(C(=O)CN2CCCC2)c2ccccc2S1(=O)=O`: the Rectal temperature in series [1] turned out to be 34.2 °C.
For the molecule `CN1c2ccccc2N(C(=O)CN2CCOCC2)c2ccccc2S1(=O)=O`, the Rectal temperature in series [1] was 33.9 °C.
As to `Cc1ccc2c(c1)N(C(=O)CN(C)C)c1ccccc1S(=O)(=O)N2C`, the 50% lethal dose (LD50) at 336 h in series [2] was determined as 1730 mg/kg. In series [3], this molecule gave an ED50 of 14.4 mg/kg. In addition, the Rectal temperature in series [1] was 38.8 °C. Besides, the Min effective dose in series [4] is on record as 100.
Consider `Cc1cc2c(cc1Cl)N(C(=O)CN1CCN(CCO)CC1)c1ccccc1N(C)S2(=O)=O`, for which, in series [1], the Rectal temperature turned out to be 34.1 °C.
On the same count and under the same terms, under `CN1CCN(CC(=O)N2c3ccccc3N(C)S(=O)(=O)c3ccccc32)CC1` stands 34.4 °C; under `CC1CCN(CC(=O)N2c3ccccc3N(C)S(=O)(=O)c3ccccc32)CC1`, 33.2 °C; under `CN(C)CC(=O)N1c2ccccc2N(C)S(=O)(=O)c2ccc(Cl)cc21`, 35.4 °C.
In series [3], `CN(C)CC(=O)N1c2cc(Cl)ccc2N(C)S(=O)(=O)c2ccccc21` showed a median effective dose (ED50) of 50.6 mg/kg. Also, in series [1], the Rectal temperature worked out at 37.4 °C. The molecule also had a Min effective dose in series [4] of more than 100.
For the molecule `COc1ccc2c(c1)N(C(=O)CN(C)C)c1ccccc1N(C)S2(=O)=O`, the Rectal temperature in series [1] was determined as 33.6 °C.
Regarding `CN1c2ccccc2N(C(=O)CN2CCN(CCO)CC2)c2ccccc2S1(=O)=O`, the Rectal temperature in series [1] stood at 34.4 °C.
With `Cc1ccc2c(c1)N(C(=O)CN(C)C)c1ccccc1N(C)S2(=O)=O`, the Rectal temperature in series [1] was 35.2 °C.
Regarding `CN(C)CC(=O)N1c2ccc(Cl)cc2N(C)S(=O)(=O)c2ccccc21`, the LD50 at 336 h in series [2] amounted to 1420 mg/kg. Further, it took a dose of 23.5 mg/kg to reach the 50% effect level in series [3] (ED50). In series [1], the Rectal temperature is 39.5 °C. This molecule also registered a Min effective dose in series [4] of more than 100.
In the case of `CN(C)CC(=O)N1c2ccccc2N(C)S(=O)(=O)c2ccc(C(F)(F)F)cc21`, the Rectal temperature in series [1] stood at 34.8 °C.
In series [2], `CN(C)CC(=O)N1c2ccccc2N(C)S(=O)(=O)c2ccccc21` yielded an LD50 at 336 h of 1920 mg/kg. Further, the Lethality in series [5] is 95%; in series [6] it was 95%; in series [7], 90%. The Rectal temperature in series [1] worked out at 38.7 °C. The Min effective dose in series [4] is given as 25.
In series [2], `CNCC(=O)N1c2ccccc2N(C)S(=O)(=O)c2ccccc21` displayed an LD50 at 336 h of 789 mg/kg. This molecule also displayed an ED50 in series [3] of 12 mg/kg. Also, the Rectal temperature in series [1] was determined as 38.2 °C. The molecule also came in with a Min effective dose in series [4] of 100.
As to `Cc1cc2c(cc1Cl)N(C(=O)CN(C)C)c1ccccc1N(C)S2(=O)=O`, the Rectal temperature in series [1] stood at 35.8 °C.
Same read-out and setting: under `CN1c2ccccc2N(C(=O)CN)c2ccccc2S1(=O)=O` stands 36.1 °C; under `CN(C)C(=O)N1c2ccccc2N(C)S(=O)(=O)c2ccccc21`, 33.7 °C; under `Cc1cc2c(cc1Cl)N(C(=O)CNC(C)C)c1ccccc1N(C)S2(=O)=O`, 33.1 °C.
The molecule `CN(C)CCCN1c2ccccc2CCc2ccccc21` [IMIPRAMINE] came in with an ED50 in series [3] of 3.7 mg/kg. In addition, the Min effective dose in series [4] is 4.
Molecule `CN(C)CCN1c2ccccc2N(C)S(=O)(=O)c2ccccc21` came in with an LD50 at 336 h in series [2] of 468 mg/kg. The ED50 in series [3] was more than 100 mg/kg. This molecule also showed a Min effective dose in series [4] of 100.
Take `CC(C)NCC(=O)N1c2ccccc2N(C)S(=O)(=O)c2ccccc21`: the Rectal temperature in series [1] is 34.1 °C.
Take `CN(C)CCCN1c2ccccc2N(C)S(=O)(=O)c2ccccc21`: in series [2], the LD50 at 336 h amounted to 655 mg/kg. The molecule further displayed an ED50 in series [3] of 4.9 mg/kg. This molecule displayed a Min effective dose in series [4] of more than 100.
`Cc1cc2c(cc1Cl)N(C(=O)CN1CCN(C)CC1)c1ccccc1N(C)S2(=O)=O`: the Rectal temperature in series [1] turned out to be 32.5 °C.
Consider `CN(C)CCC(=O)N1c2ccccc2N(C)S(=O)(=O)c2ccccc21`, for which the median lethal dose (LD50) at 336 h in series [2] came to 521 mg/kg. The same molecule gave an ED50 in series [3] of 23.1 mg/kg. In addition, the Rectal temperature in series [1] came to 36.5 °C. For the same molecule, the Min effective dose in series [4] was more than 100.
For `CCCN1c2ccccc2N(C(=O)CN(C)C)c2ccccc2S1(=O)=O`, the Rectal temperature in series [1] worked out at 35.8 °C.
On the same count and under the same terms, with `CN1c2ccccc2N(C(N)=O)c2ccccc2S1(=O)=O` the figure was 33.8 °C.
On to `CN(C)CCC=C1c2ccccc2CCc2ccccc21` [AMITRIPTYLINE], for which, in series [8], the Lethality is given as 37%.
